The record followed here is ChEMBL document CHEMBL2016496, “The SAR development of dihydroimidazoisoquinoline derivatives as phosphodiesterase 10A inhibitors for the treatment of schizophrenia” (Bioorg Med Chem Lett, 2012).

One data set concerns Rattus norvegicus. As to the kind of experiment: Antipsychotic activity in CD rat assessed as inhibition of MK801-induced hyperactivity at 3 mg/kg, po. On the set-up: dose 3 mg/kg. It counts as functional, organism-based. Put shortly: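 Male CD rats were habituated to locomotor activity chambers 24 h before testing. On test day, MK-801 (0.3 mg/kg, sc) was co-administered with the PDE10 inhibitor (po) and the rats were placed in the apparatus. Inhibition is the activity of the inhibitor+MK-801 group as a percent of the vehicle+MK-801 group.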

For data set [1], the target named is cGMP-dependent 3',5'-cyclic phosphodiesterase (Homo sapiens, UniProt O00408). In words: Inhibition of human recombinant PDE2 assessed as inhibition of [3H]cAMP hydrolysis by scintillation proximity assay. Put shortly: (§1)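 Scintillation proximity assay on recombinant human PDEs 1–11, with [³H]cAMP as substrate and hydrolysis of cAMP to AMP as read-out. Ki values are means of two experiments.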
cGMP-dependent 3',5'-cyclic phosphodiesterase, sequence (O00408 whole entry): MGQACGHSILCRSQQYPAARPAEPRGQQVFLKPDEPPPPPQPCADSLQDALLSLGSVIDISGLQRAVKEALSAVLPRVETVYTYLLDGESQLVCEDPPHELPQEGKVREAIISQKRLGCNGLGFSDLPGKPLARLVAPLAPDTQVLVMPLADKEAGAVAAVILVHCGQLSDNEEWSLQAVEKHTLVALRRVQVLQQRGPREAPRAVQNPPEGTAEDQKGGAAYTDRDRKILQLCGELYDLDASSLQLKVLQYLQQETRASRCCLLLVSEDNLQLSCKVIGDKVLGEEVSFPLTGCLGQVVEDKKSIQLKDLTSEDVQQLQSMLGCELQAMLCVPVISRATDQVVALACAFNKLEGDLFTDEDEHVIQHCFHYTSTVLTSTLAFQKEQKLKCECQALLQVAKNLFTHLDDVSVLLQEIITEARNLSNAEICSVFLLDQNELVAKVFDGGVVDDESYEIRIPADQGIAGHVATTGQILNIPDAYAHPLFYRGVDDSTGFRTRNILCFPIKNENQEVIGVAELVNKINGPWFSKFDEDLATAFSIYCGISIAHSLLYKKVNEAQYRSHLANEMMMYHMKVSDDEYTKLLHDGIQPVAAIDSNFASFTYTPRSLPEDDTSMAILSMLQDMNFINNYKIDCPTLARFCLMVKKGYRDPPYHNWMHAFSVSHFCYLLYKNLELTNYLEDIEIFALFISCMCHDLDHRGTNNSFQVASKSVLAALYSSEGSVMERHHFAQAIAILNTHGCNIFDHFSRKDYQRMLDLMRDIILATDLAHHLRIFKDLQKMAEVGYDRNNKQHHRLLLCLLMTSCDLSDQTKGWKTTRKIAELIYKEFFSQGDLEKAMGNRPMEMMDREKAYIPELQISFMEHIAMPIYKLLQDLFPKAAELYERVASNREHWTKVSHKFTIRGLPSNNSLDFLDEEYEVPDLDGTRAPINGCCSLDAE
For orientation: Scintillation proximity formats need no separation of bound from free tracer.

Data set [2] addresses cAMP and cAMP-inhibited cGMP 3',5'-cyclic phosphodiesterase 10A (Homo sapiens, UniProt Q9Y233). In words: Inhibition of human recombinant PDE10A assessed as inhibition of [3H]cAMP hydrolysis by scintillation proximity assay. Put shortly:
as §1

The target of the next data set is Phosphodiesterase 8 (Homo sapiens, UniProt O95263+O60658). In words: Inhibition of human recombinant PDE8 assessed as inhibition of [3H]cAMP hydrolysis by scintillation proximity assay. It counts as protein assay. In short, it runs like this:
as §1

The nature of data set [3]: Clearance in monkey hepatocytes assessed per 10^6 cells. Format: ADME, cell-based, Macaca mulatta, Hepatocyte. Conditions: rhesus monkey, read-out: CLH.
For data set [4], the target named is cGMP-specific 3',5'-cyclic phosphodiesterase (Homo sapiens, UniProt O76074). In words: Inhibition of human recombinant PDE5 assessed as inhibition of [3H]cAMP hydrolysis by scintillation proximity assay. In short, it runs like this:
as §1

A short description of data set [5]: Dissociation constant, pKa of the compound. It counts as physicochemical.
Data set [6] is described as follows: Clearance in rat hepatocytes assessed per 10^6 cells. It counts as ADME, cell-based, Hepatocyte. Conditions: read-out: CLH.
A short description of data set [7]: Toxicity in Cebus monkey assessed as extrapyramidal symptoms at 3 to 6 mg/kg, po. Format: organism-based. On the set-up: dose 3-6 mg/kg, route oral. Conditions: in vivo.
Data set [8] in a line: Solubility of the compound in 2% DMSO at pH 7.4. It counts as physicochemical.
Data set [9] has as its target cGMP-inhibited 3',5'-cyclic phosphodiesterase 3A (Homo sapiens, UniProt Q14432). In words: Inhibition of human recombinant PDE3A assessed as inhibition of [3H]cAMP hydrolysis by scintillation proximity assay. In short, it runs like this:
as §1

The nature of data set [10]: Efflux ratio in human Caco2 cells. It counts as ADME, cell-based. Conditions: Caco-2.
In data set [11] the target is Dual 3',5'-cyclic-AMP and -GMP phosphodiesterase 11A (Homo sapiens, UniProt Q9HCR9). As to the kind of experiment: Inhibition of human recombinant PDE11 assessed as inhibition of [3H]cAMP hydrolysis by scintillation proximity assay. In short, it runs like this:
as §1

A further data set addresses Phosphodiesterase 6. As to the kind of experiment: Inhibition of human recombinant PDE6 assessed as inhibition of [3H]cAMP hydrolysis by scintillation proximity assay. It counts as protein assay. Put shortly: as §1
The target in data set [12] is High affinity 3',5'-cyclic-AMP phosphodiesterase 7A (Homo sapiens, UniProt Q13946). In words: Inhibition of human recombinant PDE7A1 assessed as inhibition of [3H]cAMP hydrolysis at 3 uM by scintillation proximity assay. In short, it runs like this:
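Recombinant human PDE3A or PDE7A1 was tested at a single 3 µM level in the scintillation proximity assay, with [³H]cAMP as substrate and cAMP-to-AMP hydrolysis as read-out. Results are expressed as % inhibition.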

The target of another data set is hERG (KCNH2) (Homo sapiens, UniProt Q12809). In words: Inhibition of human ERG at 10 uM. Put shortly: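 hERG inhibition was measured on the IonWorks platform at 10 µM.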
For data set [13], the target named is High affinity cGMP-specific 3',5'-cyclic phosphodiesterase 9A (Homo sapiens, UniProt O76083). As to the kind of experiment: Inhibition of human recombinant PDE9 assessed as inhibition of [3H]cAMP hydrolysis by scintillation proximity assay. In short, it runs like this:
as §1

Data set [14] is described as follows: Clearance in human hepatocytes assessed per 10^6 cells. Format: ADME, cell-based, Hepatocyte. As to conditions: read-out: CLH.
The target of another data set is Phosphodiesterase 1 (Homo sapiens, UniProt P54750+Q01064+Q14123). As to the kind of experiment: Inhibition of human recombinant PDE1 assessed as inhibition of [3H]cAMP hydrolysis by scintillation proximity assay. Format: protein assay. In short, it runs like this:
as §1

The nature of data set [15]: Toxicity in Cebus monkey assessed as akathisia at 3 to 6 mg/kg, po. It counts as organism-based. On the set-up: dose 3-6 mg/kg, route oral. As to conditions: in vivo.
A further data set has as its target Phosphodiesterase 4 (Homo sapiens, UniProt P27815+Q08499+Q07343+Q08493). In words: Inhibition of human recombinant PDE4 assessed as inhibition of [3H]cAMP hydrolysis by scintillation proximity assay. Format: protein assay. In short, it runs like this:
as §1

Calls of active or inactive are those of the source. The calls are words filed in the database; no cut-off is given here.

cAMP and cAMP-inhibited cGMP 3',5'-cyclic phosphodiesterase 10A, sequence (Q9Y233 whole entry): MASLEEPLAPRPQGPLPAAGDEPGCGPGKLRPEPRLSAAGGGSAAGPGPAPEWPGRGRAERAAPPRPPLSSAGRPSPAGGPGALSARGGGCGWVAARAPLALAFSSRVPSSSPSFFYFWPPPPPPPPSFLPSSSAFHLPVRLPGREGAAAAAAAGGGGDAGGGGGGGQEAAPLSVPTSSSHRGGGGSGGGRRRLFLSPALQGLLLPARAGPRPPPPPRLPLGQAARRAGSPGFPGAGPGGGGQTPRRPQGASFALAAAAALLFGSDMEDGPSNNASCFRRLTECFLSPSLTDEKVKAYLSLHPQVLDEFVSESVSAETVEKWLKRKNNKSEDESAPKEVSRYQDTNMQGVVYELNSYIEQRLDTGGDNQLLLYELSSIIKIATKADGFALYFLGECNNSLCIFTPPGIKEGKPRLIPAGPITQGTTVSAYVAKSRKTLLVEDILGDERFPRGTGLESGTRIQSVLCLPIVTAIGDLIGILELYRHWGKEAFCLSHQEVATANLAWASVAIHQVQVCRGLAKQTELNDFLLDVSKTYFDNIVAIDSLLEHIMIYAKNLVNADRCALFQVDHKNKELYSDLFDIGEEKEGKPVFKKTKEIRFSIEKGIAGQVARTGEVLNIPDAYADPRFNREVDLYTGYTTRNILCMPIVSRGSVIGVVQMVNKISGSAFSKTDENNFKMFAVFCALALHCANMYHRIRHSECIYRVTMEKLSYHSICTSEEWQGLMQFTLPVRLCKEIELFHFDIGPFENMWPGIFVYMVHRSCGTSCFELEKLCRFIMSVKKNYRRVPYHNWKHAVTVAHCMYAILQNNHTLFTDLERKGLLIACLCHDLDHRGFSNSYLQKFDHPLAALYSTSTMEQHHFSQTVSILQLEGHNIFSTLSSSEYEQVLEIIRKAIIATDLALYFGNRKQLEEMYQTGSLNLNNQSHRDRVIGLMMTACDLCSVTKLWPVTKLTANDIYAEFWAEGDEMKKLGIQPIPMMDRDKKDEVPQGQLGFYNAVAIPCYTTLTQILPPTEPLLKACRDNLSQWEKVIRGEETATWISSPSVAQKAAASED
cGMP-inhibited 3',5'-cyclic phosphodiesterase 3A, sequence (Q14432 whole entry): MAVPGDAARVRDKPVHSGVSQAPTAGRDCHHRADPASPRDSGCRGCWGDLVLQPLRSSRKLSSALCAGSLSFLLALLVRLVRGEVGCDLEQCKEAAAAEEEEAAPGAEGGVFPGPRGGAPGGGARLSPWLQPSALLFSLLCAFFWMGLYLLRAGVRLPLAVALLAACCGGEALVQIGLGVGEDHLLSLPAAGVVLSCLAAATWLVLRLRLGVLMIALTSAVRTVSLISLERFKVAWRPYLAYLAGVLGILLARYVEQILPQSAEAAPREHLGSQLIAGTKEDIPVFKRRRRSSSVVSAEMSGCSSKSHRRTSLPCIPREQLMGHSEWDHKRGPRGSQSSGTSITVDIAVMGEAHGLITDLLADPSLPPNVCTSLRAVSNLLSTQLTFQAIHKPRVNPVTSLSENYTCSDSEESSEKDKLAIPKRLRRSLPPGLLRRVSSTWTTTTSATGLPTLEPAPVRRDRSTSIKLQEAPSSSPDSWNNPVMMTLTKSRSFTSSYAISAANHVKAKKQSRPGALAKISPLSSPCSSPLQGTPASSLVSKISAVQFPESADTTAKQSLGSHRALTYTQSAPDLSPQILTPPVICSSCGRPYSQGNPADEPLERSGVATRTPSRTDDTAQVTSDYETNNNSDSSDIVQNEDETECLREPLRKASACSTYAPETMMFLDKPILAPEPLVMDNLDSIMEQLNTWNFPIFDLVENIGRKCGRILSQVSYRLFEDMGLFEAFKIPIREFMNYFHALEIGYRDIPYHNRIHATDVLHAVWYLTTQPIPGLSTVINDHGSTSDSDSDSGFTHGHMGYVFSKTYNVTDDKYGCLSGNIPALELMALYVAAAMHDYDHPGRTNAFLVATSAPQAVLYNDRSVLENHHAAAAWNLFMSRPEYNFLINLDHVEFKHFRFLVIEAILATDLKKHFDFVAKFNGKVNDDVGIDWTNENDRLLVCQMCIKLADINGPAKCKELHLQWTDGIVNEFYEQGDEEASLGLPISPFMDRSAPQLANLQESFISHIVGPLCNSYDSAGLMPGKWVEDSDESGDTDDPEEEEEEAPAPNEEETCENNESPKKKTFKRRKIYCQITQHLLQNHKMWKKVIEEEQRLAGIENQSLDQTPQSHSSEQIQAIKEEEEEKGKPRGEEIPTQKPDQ
High affinity 3',5'-cyclic-AMP phosphodiesterase 7A, sequence (Q13946 whole entry): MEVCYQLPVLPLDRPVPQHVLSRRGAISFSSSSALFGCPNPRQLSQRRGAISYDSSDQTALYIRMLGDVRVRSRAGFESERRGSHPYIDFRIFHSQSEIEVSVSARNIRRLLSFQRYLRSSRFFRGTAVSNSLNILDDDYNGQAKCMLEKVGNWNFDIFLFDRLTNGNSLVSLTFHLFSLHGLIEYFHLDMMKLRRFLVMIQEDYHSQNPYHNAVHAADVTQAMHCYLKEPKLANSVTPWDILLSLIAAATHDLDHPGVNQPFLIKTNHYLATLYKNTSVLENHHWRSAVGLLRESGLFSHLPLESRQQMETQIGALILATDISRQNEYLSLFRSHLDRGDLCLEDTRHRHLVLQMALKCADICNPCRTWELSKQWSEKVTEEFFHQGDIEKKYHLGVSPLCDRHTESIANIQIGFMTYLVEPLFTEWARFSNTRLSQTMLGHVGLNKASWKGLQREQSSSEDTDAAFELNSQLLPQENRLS
High affinity cGMP-specific 3',5'-cyclic phosphodiesterase 9A, sequence (O76083 whole entry): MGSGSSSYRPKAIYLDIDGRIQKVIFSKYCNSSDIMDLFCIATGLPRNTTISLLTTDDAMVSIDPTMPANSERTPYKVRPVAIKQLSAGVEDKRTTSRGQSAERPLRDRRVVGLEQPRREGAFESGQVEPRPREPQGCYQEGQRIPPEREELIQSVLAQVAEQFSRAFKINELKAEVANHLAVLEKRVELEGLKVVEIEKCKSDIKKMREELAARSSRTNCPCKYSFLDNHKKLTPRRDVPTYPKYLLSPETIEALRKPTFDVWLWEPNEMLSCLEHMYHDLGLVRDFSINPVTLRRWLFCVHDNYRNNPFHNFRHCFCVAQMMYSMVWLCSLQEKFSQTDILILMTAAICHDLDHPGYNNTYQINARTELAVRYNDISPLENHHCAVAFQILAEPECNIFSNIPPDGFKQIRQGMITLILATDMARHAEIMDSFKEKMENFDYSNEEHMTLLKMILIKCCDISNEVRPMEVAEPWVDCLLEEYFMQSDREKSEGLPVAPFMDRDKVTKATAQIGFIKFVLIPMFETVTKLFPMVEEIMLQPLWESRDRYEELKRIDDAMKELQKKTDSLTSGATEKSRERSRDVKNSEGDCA

For orientation: Ki means the equilibrium dissociation constant of an inhibitor or competing ligand from its target. For orientation: pKa means the negative logarithm of the acid dissociation constant. By solubility is commonly meant how much of the substance goes into solution per volume. In general, efflux ratio refers to a quotient of directional permeabilities that is used to spot active efflux. In general, inhibition refers to the relative decrease from the control value, in per cent. With `COc1cc2c(cc1OC)-c1c(-c3cccnc3)ncn1CC2`, in the data set with Rattus norvegicus, the outcome was Active. For the same compound, the Ki in [1] is more than 4.27 µM; in [2], 0.029 µM; on Phosphodiesterase 8 it was more than 4.274 µM; in [4], more than 4.27 µM; in data set [9] it was 0.449 µM; in data set [11] it was more than 4.27 µM. Moreover, the Ki is more than 4.274 µM at Phosphodiesterase 6, more than 4.27 µM in data set [13], more than 4.274 µM at Phosphodiesterase 1 and more than 4.274 µM on Phosphodiesterase 4. Also, the hepatocyte CLint in data set [3] turned out to be 38.7 µL/min/1e6 cells; in [6], 11.8 µL/min/1e6 cells; in [14], 1.7 µL/min/1e6 cells. This compound also had a pKa in data set [5] of 3.5. Also, the Activity entry in data set [7] and in data set [15] was “Non-toxic” in each case. This compound came in with a solubility in data set [8] of more than 200 µM. Also, in data set [10], the efflux ratio was found to be 1.4. In addition, in data set [12], the inhibition was 45%. In addition, the inhibition at 10 µM against hERG (KCNH2) stood at 24%.
